# Bioassay records deposited in PubChem BioAssay by Johns Hopkins Ion Channel Center.
# hERG protect: compounds protecting human hERG from proarrhythmic drug block | Q12809 | CHO-hERG, FluxOR thallium flux, dofetilide IC70 present | activation (rescue from dofetilide block), less the hit threshold, % at 10 µM | hit rate 0.51% among 310,000 | AID 1511;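 active = activation above the mean of controls blocked by dofetilide plus 5 SD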;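 also: thallium influx through hERG after potassium depolarization seen as dye fluorescence rise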
# Kir21 block: blocks the mouse Kir2.1 inward-rectifier potassium channel; hit rate 0.85% among 310,000; HEK293-Kir2.1, FluxOR thallium flux fluorescence; stronger effect = lower value; B-score at 10 µM; AID 1672;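 active = fluorescence ratio B-score at or below minus 3 SD of library scores, with starting-brightness B-score within 2 SD, cut at about -4.2 in these data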;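 also: channel flux triggered by added potassium and thallium sulfate stimulus; B-score of peak minus minimum fluorescence over baseline after thallium stimulus; more negative B-score means stronger Kir2.1 block with less thallium influx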
# KCNK3 block: human KCNK3 channel inhibition, primary screen | B-score at 10 µM | hit rate 0.84% among 340,000 | AID 602410 | O14649 | CHO-KCNK3 thallium flux, FluxOR fluorescence; stronger effect = lower value;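 active = B-score under library mean minus 4 SD, starting fluorescence ratio at most library mean plus 5 SD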;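 also: more negative B-score means stronger inhibition of thallium flux through KCNK3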
# KCNK9 block: human KCNK9 channel inhibition | Q9NPC2 | HEK293 KCNK9, FluxOR thallium flux fluorescence; stronger effect = lower value | B-score at 10 µM | hit rate 1.2% among 310,000;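 active = ratio B-score over 3 SD below the library mean, with starting fluorescence within 5 SD of its mean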;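 also: negative B-score means less thallium flux so channel inhibition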
# KCNQ1 act: human KCNQ1 channel potentiation or activation; P51787; CHO-K1 KCNQ1, thallium flux FluxOR fluorescence; stronger effect = higher value; B-score at 10 µM; hit rate 0.35% among 310,000;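 active = fluorescence ratio B-score, a plate-corrected score, at least three library SD, with initial intensity B-score within 5 SD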
# Target sequence (P51787 whole entry, looked up): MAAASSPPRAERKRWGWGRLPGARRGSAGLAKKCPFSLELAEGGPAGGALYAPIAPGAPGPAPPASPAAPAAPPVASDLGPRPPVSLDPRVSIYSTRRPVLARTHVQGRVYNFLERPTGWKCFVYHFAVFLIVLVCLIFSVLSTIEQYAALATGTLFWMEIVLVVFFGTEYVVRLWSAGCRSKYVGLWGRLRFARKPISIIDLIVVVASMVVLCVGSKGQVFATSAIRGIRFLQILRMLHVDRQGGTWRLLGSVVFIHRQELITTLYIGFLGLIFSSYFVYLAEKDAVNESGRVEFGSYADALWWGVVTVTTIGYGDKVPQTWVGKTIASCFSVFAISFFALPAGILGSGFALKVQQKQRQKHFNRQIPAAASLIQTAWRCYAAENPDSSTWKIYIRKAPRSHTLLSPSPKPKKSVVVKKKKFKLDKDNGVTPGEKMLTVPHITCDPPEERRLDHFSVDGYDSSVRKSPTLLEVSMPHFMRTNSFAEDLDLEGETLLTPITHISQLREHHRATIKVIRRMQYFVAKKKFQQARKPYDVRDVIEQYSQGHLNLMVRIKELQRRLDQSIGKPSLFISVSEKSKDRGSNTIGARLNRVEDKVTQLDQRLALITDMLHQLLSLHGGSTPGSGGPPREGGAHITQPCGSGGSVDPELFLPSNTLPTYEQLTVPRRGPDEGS
#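 Test system: CHO-K1 cells stably expressing KCNQ1 / Medium: assay buffer / Also added: depolarizing K+/Tl+ stimulus, K2SO4 and Tl2SO4 each 12.5 mM in 5x stock / Incubation: 90 min dye loading and 20 min compound exposure, both at room temperature / Signal: thallium influx via FluxOR fluorescence, kinetic imaging / Evaluation: B score of baseline-normalized fluorescence ratio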
# KCNQ1 inh: blocks the human KCNQ1 potassium channel. AID 2642. B-score at 10 µM. P51787. hit rate 1.3% among 310,000. CHO-K1 KCNQ1, FluxOR thallium flux fluorescence; stronger effect = higher value;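 active = compounds whose thallium flux B-score, printed positive for inhibition, exceeds three library SD while starting fluorescence stays within three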;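 also: channel opened by potassium depolarization with thallium stimulus after 20 min compound exposure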
# Active calls of the source: *; i = inactive; nt = no result shown. Hits are enriched below; roughly 3.8% of the tested compounds scored in any of these assays.
SMILES,hERG protect,Kir21 block,KCNK3 block,KCNK9 block,KCNQ1 act,KCNQ1 inh
CC(C)C(CCN1C(=O)c2ccccc2C1=O)c1ccco1 (centres undefined),-16,-0.41,i,i,i,i
COCCOC(=O)C1=C(N)OC2=C(C(=O)CC(C)(C)C2)C1c1cccnc1 (centres undefined),5.2*,1.3,i,i,i,i
CCCS(=O)(=O)c1c(S(=O)(=O)CCC)c2ccc(C(N)=O)cn2c1C(=O)c1ccccc1,-5,0.07,i,i,i,i
CCCC(CCC(=O)Nc1cc([N+](=O)[O-])ccc1O)C(=O)O (centres undefined),-5,0.2,i,i,i,i
Cc1ccc(S(=O)(=O)c2cccc(S(=O)(=O)N3CCOCC3)c2)cc1S(=O)(=O)N1CCOCC1,-12,2.1,i,i,i,i
COC(=O)CNC(c1ccccc1)c1cc(Br)ccc1N (centres undefined),-3,-0.55,i,i,i,i
Cc1oc(-c2ccc(Cl)cc2)nc1CN1CCC(C(=O)NCCCN2CCOCC2)CC1,-6,-4.6*,i,i,i,i
OC(CNCc1ccccc1F)(c1ccc(F)cc1)c1ccc(F)cc1,-9,-1.3,i,-7*,i,i
CC1=NN(S(=O)(=O)c2ccc(Cl)cc2Cl)C(=O)c2ccccc2O1,-13,-4.8*,i,i,i,i
O=S1(=O)CCN(Cc2ccccc2C(F)(F)F)CC1,-2,0.51,i,i,i,i
Cc1cccn2c(=O)nc(SCC(=O)N3CCC(Cc4ccccc4)CC3)nc12,-22,2.4,i,i,i,i
Cc1cccc(NC(=O)C(C)C(=O)c2ccccc2)c1 (centres undefined),-8,-0.24,i,i,i,i
CC[C@]12c3[nH]c4ccccc4c3CCN1C(=O)C(CC(=O)NCCCN(C)C)C[C@@H]2C(=O)N1CCN(C(=O)c2ccco2)CC1 (some centres undefined),nt,nt,i,nt,nt,nt
CC(=O)n1cc(C(C[N+](=O)[O-])SCCN)c2ccccc21 (centres undefined),-13,-13*,i,i,i,i
O=C(Cn1c2ccccc2c(=O)c2ccccc21)Nc1cccc(F)c1,-5,-0.09,i,i,i,i
CCCCOc1ccc(-c2c(C#N)c(N)[nH]c(=S)c2C#N)cc1,8.4*,1.2,i,i,i,i
O=C(Cn1nc(-c2ccccc2)c2ccccc2c1=O)Nc1ccc(O)cc1,15*,0.62,i,i,i,i
CC(C)(C)c1ccc(C(=O)NC(=O)COC(=O)c2ccco2)cc1,nt,nt,i,nt,nt,nt
CC(C)OCCCn1c(=NC(=O)c2ccncc2)c(C#N)cc2c(=O)n3ccccc3nc21,-21,-0.29,i,i,i,i
CC(C)CC(C(=O)OCC(=O)N1CCN(c2ccccc2)CC1)N1C(=O)c2ccccc2C1=O (centres undefined),nt,nt,i,nt,nt,nt
COc1ccc(C2NC(c3ccc(OC)c(OC)c3OC)C(C)C(=O)C2C)c(OC)c1OC (centres undefined),-2,-0.03,i,i,10*,i
CCOC(=O)c1c(NC(=S)NC)sc2c1CC(C)(C)SC2,44*,-0.59,i,i,71*,i
COc1ccc(CN(C)CC2CCCN(CCc3ccccc3C)C2)cc1O (centres undefined),-3,-8.8*,i,i,i,i
O=[N+]([O-])c1cc([N+](=O)[O-])c(Oc2cccc(Cl)c2Cl)cc1NN1CCCCC1,-6,0.1,i,i,i,i
O=C(COC(=O)C1CC(O)CN1S(=O)(=O)c1ccccc1[N+](=O)[O-])c1ccc[nH]1 (centres undefined),nt,nt,i,nt,nt,nt
CCCCC(C(=O)NC(C)(C)C)N(Cc1ccccc1Cl)C(=O)c1snc(C(N)=O)c1N (centres undefined),-16,0.09,i,i,i,6*
O=c1c(O)c(-c2cccs2)oc2ccccc12,33*,-4,i,i,55*,i
Cn1nc(C(F)(F)F)c(/C=N/OC(=O)c2ccccc2)c1SCc1ccccc1Cl,-9,0.52,i,-7.9*,i,i
